Source: the RNAGym collection of RNA variant scans (doi:10.1126/science.aae0568)
This sample holds only a part of the variants without activity.

B1: tRNA (parent)
chain: GUUCCGUUGGCGUAAUGGUAACGCGUCUCCCUCCUAAGGAGAAGACUGCGGGUUCGAGUCCCGUACGGAACG

Variants of: B1
Assay: yeast fitness relative to wild type (ratio to wild type); higher = fitter; tRNA-Arg(CCU), competitive growth, 37 C, YPD
Outline: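 Variants of the tRNA-Arg(CCU) gene, chemically synthesised with a 3% per-site mutation rate at 69 sites, were placed at the native genomic locus in Saccharomyces cerevisiae. The pooled strains were competed in YPD at 37°C for 24 hours in six parallel replicates. Gene amplicons from the start population and from each end population were read by 100-nucleotide paired-end sequencing. Darwinian fitness relative to wild type came from changes in genotype frequencies; genotypes needed ≥ 100 starting reads, and estimates < 0.5 were set to 0.5.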

Point of comparison: GUUCCAUUGGCGUAAUGGUAACGCGUCUCCCUCCUAAAGAGAAGACUGCGGGUUCAAGUCCCGUACGGAACG, yeast fitness 0.679. Against it:
- GUUCCAUUGGCGUAAUGGUAACGCGUCUCCCUCCUAAAGCGAAGACUGCGGGUUCAAGUUGCGUACGGAACG — lower, ≤ 0.5
- GUUCCAUUGGCGUAAUGGUAACGCGUCUCCCUCCUAACGAGAAGACUGCGGGUUCGAGUCCCGUAUGGAACG — lower, 0.532
- GUUCCAUUGGCGUAAUGGUAACGCGUCUCCCUCCUAACGAGAAGACUGCGGGUACGAGUCCCGUCCGGAACG — lower, ≤ 0.5
- GUUCCAUUGGCGUAAUGGUAACGCGUCUCCCUCCUAAGAAGAAGACUGCGGGUUCGAGUCCCGUACGGAACG — higher, 0.916
- GUUCCAUUGGCGUAAUGGUAACGCGUCUCCCUCCUAAGAAGAAGACUGCGGGUUCGAGUCCCGUCCGGAACG — lower, 0.605
- GUUCCAUUGGCGUAAUGGUAACGCGUCUCCCUCCUAAGAAAAAGACUGCGGGUUCGAGUCCCGUGCGGAACG — lower, 0.613
- GUUCCAUUGGCGUAAUGGUAACGCGUCUCCCUCCUAAGAAGAAGACUGCGGCUUGGAGUCCCGUACGGAACG — lower, ≤ 0.5
- GUUCCAUUGGCGUAAUGGUAACGCGUCUCCCUCCUAAGCAGAAGGCUGCGGGUUCGAGUCCCGUACGGAACG — lower, ≤ 0.5
- GUUCCAUUGGCGUAAUGGUAACGCGUCUCCCUCCUAAGCAGAAGACUGCGGGUUGGAGUCCCGUACGGAACG — lower, ≤ 0.5
- GUUCCAUUGGCGUAAUGGUAACGCGUCUCCCUCCUAAGCAGAACAUUGCGGGUUCGAGUCCCGUACGGAACG — lower, ≤ 0.5
- GUUCCAUUGGCGUAAUGGUAACGCGUCUCCCUCCUAAGGAAAAGACUGCGGGUUCGAGUCCCGUACGGAACG — higher, 0.822
- GUUCCAUUGGCGUAAUGGUAACGCGUCUCCCUCCUAAGGAACAGACUGCCGGUUCGAGUCCCGUACGGAGCG — lower, 0.543
- GUUCCAUUGGCGUAAUGGUAACGCGUCUCCCUCCUAAGGAAAAGACUGCGGGUUCGAGUCCUGUACGGAACG — lower, 0.619
- GUUCCAUUGGCGUAAUGGUAACGCGUCUCCCUCCUAAGGAAAAGACUGCGCGUUCGAGUCCCGUACGGAACG — lower, ≤ 0.5
- GUUCCAUUGGCGUAAUGGUAACGCGUCUCCCUCCUAAGGACAGGACUGUGGGUUCGAGUCCCGUACGGAACG — higher, 0.745
- GUUCCAUUGGCGUAAUGGUAACGCGUCUCCCUCCUAAGGAGAAAGCUGCGCGUUCGAGUCCCGUAUGGCACG — lower, ≤ 0.5
- GUUCCAUUGGCGUAAUGGUAACGCGUCUCCCUCCUAAGGAGAAAAAUGCGGGUUCGAGUCCCGUACGGAACG — lower, ≤ 0.5
- GUUCCAUUGGCGUAAUGGUAACGCGUCUCCCUCCUAAGGAGAAAAAUGCGGAUUCGAGUCCCGUACGGAACG — lower, 0.629
- GUUCCAUUGGCGUAAUGGUAACGCGUCUCCCUCCUAAGGAGAAAACUGCGGGUUCGAGUGCCGCACGGAACG — lower, ≤ 0.5
- GUUCCAUUGGCGUAAUGGUAACGCGUCUCCCUCCUAAGGAGAAAACUGCGGGUUCGAGUCGCGUACGGAACG — lower, ≤ 0.5
- GUUCCAUUGGCGUAAUGGUAACGCGUCUCCCUCCUAAGGAGAAAACUGCGCGUUCGAGUCCCGUAUGGAACG — lower, ≤ 0.5
- GUUCCAUUGGCGUAAUGGUAACGCGUCUCCCUCCUAAGGAGAACACUGCGGGUUCGAGUCCCGUACGGAACG — higher, 0.799
- GUUCCAUUGGCGUAAUGGUAACGCGUCUCCCUCCUAAGGAGAAUACUGCGGGUUCGAGUCCCGUAUGGAACG — lower, 0.601
- GUUCCAUUGGCGUAAUGGUAACGCGUCUCCCUCCUAAGGAGAAGACUACGGGUUCGAGUCCCGUCCGGAACG — lower, 0.541
- GUUCCAUUGGCGUAAUGGUAACGCGUCUCCCUCCUAAGGAGAAGACUCCGGGUUCGAGUCCCGUAUGGAACG — higher, 0.769
- GUUCCAUUGGCGUAAUGGUAACGCGUCUCCCUCCUAAGGAGAAGACUGCAGGUUCGAGUCCCGUACGGAACG — higher, 0.841
- GUUCCAUUGGCGUAAUGGUAACGCGUCUCCCUCCUAAGGAGAAGACUGCAGGUUCGAGUCCCGUUCGGAACG — lower, ≤ 0.5
- GUUCCAUUGGCGUAAUGGUAACGCGUCUCCCUCCUAAGGAGAAGACUGCAGGUUCUAAUCCCGUACGGAACG — lower, ≤ 0.5
- GUUCCAUUGGCGUAAUGGUAACGCGUCUCCCUCCUAAGGAGAAGACUGCAGGGUCGAGUCCCGUACGGGACG — lower, ≤ 0.5
- GUUCCAUUGGCGUAAUGGUAACGCGUCUCCCUCCUAAGGAGAAGACUGCCGGUUCGAGUCCCGUACGGAACG — lower, 0.629
- GUUCCAUUGGCGUAAUGGUAACGCGUCUCCCUCCUAAGGAGAAGACUGCUGGUUCGAGUCCCGUACGGAACG — higher, 0.826
- GUUCCAUUGGCGUAAUGGUAACGCGUCUCCCUCCUAAGGAGAAGACUGCGAGUUCGAGUGCCGUACGGAACG — lower, ≤ 0.5
- GUUCCAUUGGCGUAAUGGUAACGCGUCUCCCUCCUAAGGAGAAGACUGCGGAUUCGAGUCCCGUACGGAACG — lower, 0.677
- GUUCCAUUGGCGUAAUGGUAACGCGUCUCCCUCCUAAGGAGAAGACUGCGGCUUCGAGUCCCGUAUGGAACG — lower, 0.584
- GUUCCAUUGGCGUAAUGGUAACGCGUCUCCCUCCUAAGGAGAAGACUGCGGGUUCAAGUCCCGUACUGAACG — lower, ≤ 0.5
- GUUCCAUUGGCGUAAUGGUAACGCGUCUCCCUCCUAAGGAGAAGACUGCGGGUUCGAAUCCCGUACGGAACG — higher, 0.902
